How the values were obtained:
[1] = target: Sodium-dependent serotonin transporter (Rattus norvegicus, UniProt P31652); experiment: Inhibition of [3H]5-HT reuptake at rat serotonin transporter
Procedure, shortened: (§1)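 Uptake into synaptosomes in Krebs-phosphate buffer, pH 7.4, with ascorbic acid 1 mg/mL and pargyline 50 µM. Final tracer was 5 nM [3H]DA or 2 nM [3H]5HT. Incubated at 25 °C for 15 min (DA) or 30 min (5HT), then filtered and filter tritium counted. IC50 derived.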

[2] = target: Monoamine transporters; serotonin & dopamine (Rattus norvegicus) (UniProt P31652+P23977); experiment: Ratio of binding affinities of Serotonin transporter vs Dopamine transporter reuptake; assay type: protein assay
Monoamine transporters; serotonin & dopamine (Rattus norvegicus), sequence (P23977 whole entry, looked up): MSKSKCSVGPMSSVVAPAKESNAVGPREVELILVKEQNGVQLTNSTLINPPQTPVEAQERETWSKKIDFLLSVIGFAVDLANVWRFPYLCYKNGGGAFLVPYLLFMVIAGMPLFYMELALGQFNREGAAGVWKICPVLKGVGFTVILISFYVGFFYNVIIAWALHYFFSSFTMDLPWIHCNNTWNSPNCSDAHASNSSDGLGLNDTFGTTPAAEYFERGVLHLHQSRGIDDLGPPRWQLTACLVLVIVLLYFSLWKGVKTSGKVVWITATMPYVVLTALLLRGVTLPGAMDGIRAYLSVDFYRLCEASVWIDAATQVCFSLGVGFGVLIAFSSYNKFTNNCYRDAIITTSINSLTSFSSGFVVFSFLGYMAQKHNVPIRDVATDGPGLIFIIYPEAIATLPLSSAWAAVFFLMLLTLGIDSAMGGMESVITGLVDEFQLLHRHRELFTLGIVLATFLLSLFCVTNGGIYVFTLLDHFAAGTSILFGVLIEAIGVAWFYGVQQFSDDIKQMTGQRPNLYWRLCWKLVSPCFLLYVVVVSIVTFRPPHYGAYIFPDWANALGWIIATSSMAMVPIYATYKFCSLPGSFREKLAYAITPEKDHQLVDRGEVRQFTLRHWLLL
Monoamine transporters; serotonin & dopamine (Rattus norvegicus), sequence (P31652 whole entry, looked up): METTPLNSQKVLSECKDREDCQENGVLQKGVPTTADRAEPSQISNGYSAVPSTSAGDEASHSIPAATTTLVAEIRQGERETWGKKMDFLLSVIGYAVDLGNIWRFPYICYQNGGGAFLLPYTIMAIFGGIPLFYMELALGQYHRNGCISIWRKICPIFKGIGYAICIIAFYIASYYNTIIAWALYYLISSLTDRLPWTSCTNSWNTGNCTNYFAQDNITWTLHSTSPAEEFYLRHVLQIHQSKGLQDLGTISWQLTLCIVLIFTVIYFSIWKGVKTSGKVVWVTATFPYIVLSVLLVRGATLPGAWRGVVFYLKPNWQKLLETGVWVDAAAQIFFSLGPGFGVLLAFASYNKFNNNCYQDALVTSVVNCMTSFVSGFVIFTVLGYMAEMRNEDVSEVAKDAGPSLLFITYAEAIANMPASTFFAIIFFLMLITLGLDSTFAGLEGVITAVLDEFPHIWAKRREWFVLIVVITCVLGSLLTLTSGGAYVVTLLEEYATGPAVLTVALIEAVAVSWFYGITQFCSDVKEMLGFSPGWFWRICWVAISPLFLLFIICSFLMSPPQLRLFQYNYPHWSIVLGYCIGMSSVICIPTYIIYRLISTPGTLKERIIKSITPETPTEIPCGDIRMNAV
Procedure, shortened: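 Ratio is the IC50 for [3H]5HT reuptake over the IC50 for [3H]DA reuptake. Both were measured in synaptosomes at 25 °C: 2 nM [3H]5HT for 30 min and 5 nM [3H]DA for 15 min, in Krebs-phosphate buffer, pH 7.4, with pargyline and ascorbic acid.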

[3] = target: T1, Sodium-dependent dopamine transporter (Rattus norvegicus, UniProt P23977); experiment: Binding against Dopamine transporter using radioligand as [3H]GBR 12935
T1 sequence (P23977 whole entry): as the sequence (P23977 whole entry, looked up) above

[4] = target: T1, Sodium-dependent dopamine transporter; experiment: Inhibition of dopamine DA reuptake; procedure, shortened: as §1
[5] = target: T1, Sodium-dependent dopamine transporter; experiment: Binding affinity against dopamine transporter using radioligand as [3H]GBR 12935
Procedure, shortened: (§2)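 DAT binding by displacement of 2 nM [3H]GBR 12935 or 0.01 nM [125I]RTI 55. Drugs were in 55.2 mM sodium phosphate buffer, pH 7.4, with 1 mg/mL BSA; radioligand was in the same buffer with chymostatin, leupeptin, EDTA and EGTA. Incubated in triplicate for 18-24 h at 4 °C to equilibrium, then filtered over polyethylenimine-presoaked GF/B filters. IC50 derived.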

[6] = target: T1, Sodium-dependent dopamine transporter; experiment: Compound was tested for binding affinity against dopamine transporter using radioligand as […]; procedure, shortened: as §2
[7] = target: T1, Sodium-dependent dopamine transporter; experiment: Compound was tested for binding against Dopamine transporter using radioligand as […]
[8] = Ratio of receptor binding affinities of [3H]5-HT vs [125I]-RTI 55 uptake

Sodium-dependent serotonin transporter, sequence (P31652 whole entry): as the sequence (P31652 whole entry, looked up) above

`C[C@@H]1CN(CCOC(c2ccc(F)cc2)c2ccc(F)cc2)[C@@H](C)CN1CCCc1ccccc1` gave an IC50 [1] of 459 nM, a Ratio [2] of 31 and an IC50 [3] of 40 nM. It also gave an IC50 [4] of 15 nM.
Work on `c1ccc(CCCNC[C@@H]2CCCN2CCOC(c2ccccc2)c2ccccc2)cc1` yielded an IC50 [1] of 986 nM, an IC50 [5] of 5.1 nM and a Ratio [2] of 1410. For the same compound, the IC50 [4] was 0.7 nM.
With `CC(C)(CNCCCc1ccccc1)CNCCOC(c1ccccc1)c1ccccc1` the IC50 [1] was 1890 nM, the IC50 [5] was 169 nM and the Ratio [2] was 23. For the same compound, the IC50 [4] was 83 nM.
For `c1ccc(CCCN2CCCCN(CCOC(c3ccccc3)c3ccccc3)CC2)cc1`, the IC50 [1] was 1590 nM, the IC50 [5] was 864 nM and the Ratio [2] was 17. It also gave an IC50 [4] of 93 nM.
Work on `c1ccc(CCCNCCCCNCCOC(c2ccccc2)c2ccccc2)cc1` yielded an IC50 [1] of 376 nM, a Ratio [2] of 11 and an IC50 [3] of 80 nM. For the same compound, the IC50 [4] was 35 nM.
Compound `C[C@@H]1CN(CCCc2ccccc2)[C@@H](C)CN1` has an IC50 [1] of 12200 nM, an IC50 [3] of over 30000 nM and an IC50 [4] of over 30000 nM.
In the case of `CC1(C)CN(CCCc2ccccc2)CCN(CCOC(c2ccccc2)c2ccccc2)C1`, the IC50 [1] is reported as 3150 nM, the IC50 [5] is reported as 286 nM and the Ratio [2] is reported as 36. For the same compound, the IC50 [4] was 87 nM.
With `c1ccc(CCCN2CCCN(CCOC(c3ccccc3)c3ccccc3)CC2)cc1` the IC50 [1] was 34100 nM, the IC50 [5] was 7.9 nM and the Ratio [2] was 4740. For the same compound, the IC50 [4] was 7.2 nM.
For `c1ccc(C(OCCN2CCNCC2)c2ccccc2)cc1`, the IC50 [1] was 9570 nM, the IC50 [5] was 110 nM and the Ratio [2] was 1.1. For the same compound, the IC50 [4] was 124 nM.
For `C[C@@H]1CN(CCOC(c2ccc(F)cc2)c2ccc(F)cc2)[C@@H](C)CN1`, the IC50 [1] was 8940 nM, the IC50 [5] was 106 nM and the Ratio [2] was 298. For the same compound, the IC50 [6] was 44 nM and the IC50 [4] was 30 nM.
With `c1ccc(C(OCCN2CCN(CCOC(c3ccccc3)c3ccccc3)CC2)c2ccccc2)cc1` the IC50 [7] was 1.6 nM, the IC50 [1] was 1710 nM and the Ratio [8] was 7.5. For the same compound, the Ratio [2] was 1.3, the IC50 [3] was 9.3 nM and the IC50 [4] was 12 nM.
For `c1ccc(CCCN2CCCCC(NCCOC(c3ccccc3)c3ccccc3)C2)cc1` (centres undefined), the IC50 [1] was 2860 nM, the IC50 [5] was 74 nM and the Ratio [2] was 50. The IC50 [4] was 57 nM.
With `Fc1ccc(C(OCCN2CCC[C@H]2CNCCCc2ccccc2)c2ccc(F)cc2)cc1` the IC50 [1] was 20100 nM, the Ratio [2] was 693 and the IC50 [3] was 104 nM. For the same compound, the IC50 [4] was 29 nM.
With `Oc1cccc(CCCNC[C@@H]2CCCN2CCOC(c2ccccc2)c2ccccc2)c1` the IC50 [1] was 857 nM, the IC50 [5] was 222 nM and the Ratio [2] was 28. It also gave an IC50 [4] of 31 nM.
Work on `C[C@@H]1CN(CCOC(c2ccccc2)c2ccccc2)[C@@H](C)CN1CCCc1ccccc1` yielded an IC50 [1] of 1730 nM and an IC50 [3] of 21 nM.
In the case of `NCCCCNCCOC(c1ccccc1)c1ccccc1`, the IC50 [1] is reported as 6830 nM and the IC50 [5] is reported as 9780 nM.
In the case of `Fc1ccc(C(OCCN2CCCN(C/C=C/c3ccccc3)CC2)c2ccc(F)cc2)cc1`, the IC50 [1] is reported as 234 nM, the Ratio [2] is reported as 69 and the IC50 [3] is reported as 2.6 nM. It also gave an IC50 [4] of 3.4 nM.
With `c1ccc(CCCN2CCNCC2)cc1` the IC50 [1] was 361 nM, the IC50 [3] was over 30000 nM and the IC50 [4] was over 30000 nM.
`c1ccc(C(OCCN2CCCNCC2)c2ccccc2)cc1` showed an IC50 [1] of 14300 nM, an IC50 [5] of 1360 nM and a Ratio [2] of 22. The IC50 [4] was 651 nM.
In the case of `C[C@@H]1CN(CCOC(c2ccccc2)c2ccccc2)[C@@H](C)CN1`, the IC50 [1] is reported as 25300 nM, the IC50 [5] is reported as 1000 nM and the Ratio [2] is reported as 183. The IC50 [4] was 138 nM.
For `C[C@@H]1CN(CCOC(c2ccc(F)cc2)c2ccc(F)cc2)[C@@H](C)CN1CCOC(c1ccc(F)cc1)c1ccc(F)cc1`, the IC50 [1] was 4240 nM, the IC50 [5] was 36 nM and the Ratio [2] was 2.4. It also gave an IC50 [4] of 86 nM.
Work on `Fc1ccc(C(OCCN2CCN(CCOC(c3ccc(F)cc3)c3ccc(F)cc3)CC2)c2ccc(F)cc2)cc1` yielded an IC50 [7] of 1.1 nM, an IC50 [1] of 278 nM and a Ratio [8] of 36.4. The Ratio [2] was 5.5, the IC50 [3] was 7.3 nM and the IC50 [4] was 40 nM.
For `C[C@@H]1CN(CCCc2ccccc2)[C@@H](C)CN1CCCc1ccccc1`, the IC50 [1] was 2530 nM, the IC50 [5] was 9940 nM and the Ratio [2] was 0.1. It also gave an IC50 [4] of 1330 nM.
Work on `C[C@@H]1CN(CCOC(c2ccccc2)c2ccccc2)[C@@H](C)CN1CCOC(c1ccccc1)c1ccccc1` yielded an IC50 [1] of 6220 nM, an IC50 [5] of 33 nM and a Ratio [2] of 1.1. The IC50 [4] was 35 nM.
For `C[C@@H]1CN(CCOC(c2ccccc2)c2ccccc2)[C@@H](C)CN1C/C=C/c1ccccc1`, the IC50 [1] was 2680 nM, the IC50 [5] was 103 nM and the Ratio [2] was 134. The IC50 [4] was 20 nM.
`Fc1ccc(C(OCCN2CCCN(CCCc3ccccc3)CC2)c2ccc(F)cc2)cc1` gave an IC50 [1] of 112 nM, a Ratio [2] of 33 and an IC50 [3] of 4.4 nM. The IC50 [4] was 3.4 nM.
For `Fc1ccc(C(OCCN2CCNCC2)c2ccc(F)cc2)cc1`, the IC50 [1] was 1400 nM, the Ratio [2] was 0.7 and the IC50 [3] was 104 nM. The IC50 [4] was 71 nM.
Compound `Fc1ccc(C(OCCN2CCCNCC2)c2ccc(F)cc2)cc1` has an IC50 [1] of 2080 nM, an IC50 [5] of 143 nM and a Ratio [2] of 122. It also gave an IC50 [4] of 17 nM.
Compound `c1ccc(CCCN2CCN(CCCc3ccccc3)CC2)cc1` has an IC50 [1] of 1340 nM, a Ratio [2] of 0.2 and an IC50 [3] of 7760 nM. For the same compound, the IC50 [4] was 1640 nM.
With `CNCCN(C)CCOC(c1ccccc1)c1ccccc1` the IC50 [1] was over 10000 nM, the IC50 [5] was 834 nM and the IC50 [4] was 545 nM.
In the case of `C[C@@H]1CN(CCOC(c2ccc(F)cc2)c2ccc(F)cc2)[C@@H](C)CN1C/C=C/c1ccccc1`, the IC50 [1] is reported as 1180 nM, the Ratio [2] is reported as 42 and the IC50 [3] is reported as 23 nM. It also gave an IC50 [4] of 28 nM.
Work on `c1ccc(CCCNC2CCCCN(CCOC(c3ccccc3)c3ccccc3)C2)cc1` (centres undefined) yielded an IC50 [1] of 1480 nM, an IC50 [5] of 20 nM and a Ratio [2] of 159. It also gave an IC50 [4] of 9.3 nM.
With `CC(C)(CN)CNCCOC(c1ccccc1)c1ccccc1` the IC50 [1] was over 10000 nM, the IC50 [5] was 1460 nM and the IC50 [4] was 453 nM.
`C(=C\c1ccccc1)/CN1CCCN(CCOC(c2ccccc2)c2ccccc2)CC1` gave an IC50 [1] of 503 nM, an IC50 [5] of 8.6 nM and a Ratio [2] of 838. The IC50 [4] was 0.6 nM.
`c1ccc(CCCNC[C@H]2CCCN2CCOC(c2ccccc2)c2ccccc2)cc1` showed an IC50 [1] of 3210 nM, an IC50 [5] of 747 nM and a Ratio [2] of 25. The IC50 [4] was 127 nM.
In the case of `CN(CCCc1ccccc1)CCN(C)CCOC(c1ccccc1)c1ccccc1`, the IC50 [1] is reported as 2450 nM and the IC50 [5] is reported as 27 nM.

Source: ChEMBL document CHEMBL1129408, “Development of novel, potent, and selective dopamine reuptake inhibitors through alteration of the piperazine ring of 1-[2-(diphenylmethoxy)ethyl]-and 1-[2-[bis(4-fluorophenyl)methoxy]ethyl]-4-(3-phenylpropyl)piperazines (GBR 12935 and GBR 12909)” (J Med Chem, 1996)
